Assay results reported in paper PMC9804109 (Current Research in Pharmacology and Drug Discovery, 2022).

What was measured:
V79 lung fibroblasts = conditions: ref Grosicka-Maciąg et al., 2011; cited from earlier work
melanoma cells = conditions: ref Le Gal et al., 2015; cited from earlier work
LN-229 cells = assay: MitoSOX flow cytometry of mitochondrial ROS, LN-229; format: cell-based, human; conditions: cytochrome c reductase inhibitor as control
Outline: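 Cells trypsinised, washed and suspended in HBSS at 1 × 10^6 cells/mL, then exposed to test compound (0.2 or 1 mM) in HBSS for 2 h. Stained with 5 μM MitoSOX for 20 min at 37 °C and read by flow cytometry in the red channel. Antimycin A served as the ROS-promoting control. Mean channel fluorescence ± SEM, n = 3; two-way ANOVA with Bonferroni post-test vs untreated.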

trypsin = conditions: previous HPLC conditions; ref Akhmadishina et al., 2018; cited from earlier work

CC(=O)N[C@@H](CS)C(=O)O [N-acetylcysteine (NAC), N-acetylcysteine]
increase of both GSH and GSSG levels (V79 lung fibroblasts): up to 2 times
elevation of GSH/GSSG ratio (melanoma cells): ~3.8 times

Cc1c(C)c2c(c(C)c1O)CCC(C)(C(=O)O)O2 (centres unmarked) [Trolox]
elevation of GSH/GSSG ratio (melanoma cells): ca. 2.5 times

CCCCCC[C@H]1C(=O)O[C@H](C)[C@H](NC(=O)c2cccc(NC=O)c2O)C(=O)O[C@@H](C)[C@@H]1OC(=O)CC(C)C [antimycin A]
effect on mitochondrial ROS (MitoSOX) (LN-229 cells): lack of ROS-promoting effect

YRFK-NH2
half-time of cleavage by trypsin (trypsin): 6 h
